Results published in ChEMBL document CHEMBL1141552, “Synthesis and antitubercular activity of 7-(R)- and 7-(S)-methyl-2-nitro-6-(S)-(4-(trifluoromethoxy)benzyloxy)-6,7-dihydro-5H-imidazo[2,1-b][1,3]oxazines, analogues of PA-824” (Bioorg Med Chem Lett, 2008).
Values after ≈ are worked out from the molar mass of the structure shown.

Key:
[1] = Aqueous solubility of the compound; format: physicochemical
Procedure, shortened: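 Excess solid (3–5 mg) shaken in 0.5 mL water for 3 days, then centrifuged at 10,000g for 5 min. Supernatant diluted in water and analysed by LC/MS with UV peak area at 310 nm. Concentration read from a previously determined calibration curve, corrected for dilution.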

[2] = system: Mycobacterium tuberculosis; assay: Antitubercular activity against Mycobacterium tuberculosis H37Rv under aerobic conditions; format: functional
Procedure, shortened: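 Broth dilution MIC99 against Mtb H37Rv (ATCC 27294) and its H37Rv mutants under aerobic conditions. Compound stocks were made in DMSO at 20 mM.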

[3] = system: Mycobacterium tuberculosis; assay: Antitubercular activity against Mycobacterium tuberculosis H37Rv by oxygen depletion assay; format: functional
Procedure, shortened: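 Early-log Mtb cultures in Dubos broth were diluted 100-fold and sealed at a 0.5 head-space ratio, then stirred for 20 days to reach NRP-2. The cells were handled anaerobically and exposed to 1.95–500 μM drug in two-fold dilutions for 7 days at 37°C. After three washes, the cells were spotted on 7H11 agar for 3 weeks. MAC was taken as the concentration giving 90% reduction in visible growth.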

## C[C@H]1Oc2nc([N+](=O)[O-])cn2C[C@@H]1OCc1ccc(OC(F)(F)F)cc1
[1]
  solubility: 10.3 µg/mL (≈ 27.6 µM)
[2]
  MIC: 0.2 µM (≈ 0.0747 µg/mL)
[3]
  MAC: 8 µM

## C[C@@H]1Oc2nc([N+](=O)[O-])cn2C[C@@H]1OCc1ccc(OC(F)(F)F)cc1
[1]
  solubility: 9.89 µg/mL (≈ 26.5 µM)
[2]
  MIC: 0.2 µM (≈ 0.0747 µg/mL)
[3]
  MAC: 16 µM

## O=[N+]([O-])c1cn2c(n1)OC[C@@H](OCc1ccc(OC(F)(F)F)cc1)C2 [PRETOMANID]
[1]
  solubility: 10.2 µg/mL (≈ 28.4 µM)
[2]
  MIC: 0.4 µM (≈ 0.144 µg/mL)
[3]
  MAC: 8 µM
